This passage reports CC50 results from PubChem BioAssay AID488976 (Southern Research Specialized Biocontainment Screening …, 2010).

What is called CC50 is the concentration that lowers cell viability or growth by half.

The structures appear in SMILES notation. Activity calls are given as the source filed them.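 Rule for the calls: active = cell viability under 70% at any tested concentration, a measure not printed in our tables; inactive = the rest.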 A value given as a limit tells only on which side of the number the result lay.

The assay concerns HEp-2 viability, ATP luminescence. Put plainly: HEp-2 cell cytotoxicity, dose response, cytotoxicity control for RSV inhibitor project, ATP luminescence, purified and synthesized compounds (AID 488976). Summed up:
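Assay system: uninfected HEp-2 cells, no virus added; benchmarks: cell-only wells without compound; measured by: CellTiter-Glo luminescence; replication: triplicate; incubation: six-day compound exposure of cells at 37 °C; buffer or medium: DMEM/F12; read-out: % viability versus median cell-only signal, CC50 via 4-parameter fit; doses: 8 twofold steps, 0.39–50 µM, 0.5% DMSO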
Consider `Cc1ccc(NC(=O)C2CCCN2S(=O)(=O)c2ccc3ncccc3c2)c(C)c1` (configuration not stated), for which the CC50 was > 50 µM (inactive).
On to `CSc1ncccc1C(=O)Nc1nc(C)cs1`, for which the CC50 was > 50 µM (inactive).
Consider `Cc1ccc(NC(=O)C2CCCN2C(=O)c2cccc3cccnc23)c(C)c1` (configuration not stated), for which the CC50 is > 50 µM (inactive).
As for `Cc1ccc(NC(=O)[C@H]2CCCN2S(=O)(=O)c2cccc3cccnc23)c(C)c1`, the figure is 38 µM; as for `Cc1ccc(NC(=O)C2CCCN2S(=O)(=O)c2cccc3ccccc23)c(C)c1` (configuration not stated), 17.8 µM; as for `Cc1ccc(NC(=O)[C@@H]2CCCN2S(=O)(=O)c2cccc3cccnc23)c(C)c1`, 38.9 µM.
As for `Cc1ccc(NC(=O)C2CCCN2S(C)(=O)=O)c(C)c1` (configuration not stated), the figure is > 50 µM (inactive).
Regarding `Cc1csc(NC(=O)c2cccnc2)n1`, the CC50 was > 50 µM (inactive).
As for `Cc1ccc(NC(=O)C2CCCN2S(=O)(=O)c2cccc3cnccc23)c(C)c1` (configuration not stated), the CC50 was > 50 µM (inactive).
In the case of `O=C(Nc1ccc(C(F)(F)F)cc1[N+](=O)[O-])O[C@H]1[C@H](Cc2ccccc2)NS(=O)(=O)[C@H]2C[C@@H]3C=C[C@]12O3`, the half-maximal cytotoxic concentration (CC50) was 22.1 µM.
As for `CSc1ncccc1C(=O)Nc1nc(C(C)(C)C)cs1`, the figure is 28.7 µM; as for `Cc1ccc(NC(=O)C2CCCN2S(=O)(=O)c2cccc3cccnc23)c(C)c1` (configuration not stated), 40.5 µM; as for `Cc1ccc(NC(=O)C2CCCN2S(=O)(=O)c2ccccc2)c(C)c1` (configuration not stated), > 50 µM (inactive).
As for `Cc1ccc(NC(=O)C2CCCN2C(=O)c2ccccc2)c(C)c1` (configuration not stated), the figure is > 50 µM (inactive); as for `Cc1ccc(NC(=O)C2CCCN2Cc2cccc3cccnc23)c(C)c1` (configuration not stated), 13.3 µM.
As to `Cc1ccc(NC(=O)C(C)NS(=O)(=O)c2cccc3cccnc23)c(C)c1` (configuration not stated), the CC50 was > 50 µM (inactive).
Regarding `Cc1ccc(NC(=O)CNS(=O)(=O)c2cccc3cccnc23)c(C)c1`, the CC50 is > 50 µM (inactive).
